Results taken from ChEMBL document CHEMBL4715684, “Computer-aided discovery of phenylpyrazole based amides as potent S6K1 inhibitors” (RSC Med Chem, 2020).

Legend:
[1] = biological target: Ribosomal protein S6 kinase beta-1 (Homo sapiens, UniProt P23443); assay: Inhibition of human S6K1 using KKRNRTLTK peptide substrate by radiometric assay
CYP2C9 = CYP2C9 (Homo sapiens, UniProt P11712); assay: Inhibition of human CYP2C9 using tolubutamide as substrate at 10 uM by cocktail inhibition assay; assay type: ADME; settings: probe tolubutamide
CYP2C9, sequence (P11712 whole entry, canonical isoform): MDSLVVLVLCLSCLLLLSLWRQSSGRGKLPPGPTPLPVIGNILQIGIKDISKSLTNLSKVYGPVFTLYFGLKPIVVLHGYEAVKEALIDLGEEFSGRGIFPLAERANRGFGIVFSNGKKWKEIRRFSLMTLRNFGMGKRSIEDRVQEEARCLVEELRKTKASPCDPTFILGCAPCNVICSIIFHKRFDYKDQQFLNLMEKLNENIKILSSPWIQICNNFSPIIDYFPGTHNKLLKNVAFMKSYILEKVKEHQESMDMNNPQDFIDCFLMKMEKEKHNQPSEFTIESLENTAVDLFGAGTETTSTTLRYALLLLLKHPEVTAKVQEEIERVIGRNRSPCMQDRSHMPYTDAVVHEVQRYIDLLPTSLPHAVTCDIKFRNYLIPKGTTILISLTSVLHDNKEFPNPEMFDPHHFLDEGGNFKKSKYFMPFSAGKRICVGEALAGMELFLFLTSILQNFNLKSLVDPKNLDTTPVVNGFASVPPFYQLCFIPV
How it was run: (§1)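 Cocktail P450 assay measuring marker metabolism with and without 10 µM test compound: CYP1A2 phenacetin […] to acetaminophen, CYP2C9 tolbutamide to hydroxytolbutamide, CYP2D6 bufuralol to […], CYP3A4 midazolam to 1'-hydroxymidazolam. Each substrate was at about its Km. Isoform-specific inhibitors were run as system controls. Values are means of three experiments, with errors within 30% of the mean.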

[2] = Clearance in Sprague-Dawley rat at 1 mg/kg, iv measured upto 8 hrs by LC/MS/MS analysis; assay type: ADME, organism-based; settings: in vivo
How it was run: (§2)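 Sprague Dawley rats were dosed with compound in a generic formulation at 1 mg mL-1, either 1 mg kg-1 iv into the femoral vein or 2 mg kg-1 by oral gavage. Blood was drawn at 5, 15, 30 min and 1, 2, 4, 6, 8 h into EDTA, and plasma was obtained by centrifugation. Plasma was precipitated with acetonitrile containing internal standard, then analysed by C18 LC-MS/MS (positive MRM) against internal-standard peak areas. Data were fitted with an IV bolus model.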

[3] = Oral bioavailability in Sprague-Dawley rat at 2 mg/kg measured upto 8 hrs by LC/MS/MS analysis; assay type: ADME, organism-based; settings: in vivo; how it was run: as §2
CYP1A2 = biological target: T1, CYP1A2 (Homo sapiens, UniProt P05177); assay: Inhibition of human CYP1A2 using phenacetin as substrate at 10 uM by cocktail inhibition assay; assay type: ADME; settings: probe phenacetin; how it was run: as §1
T1 sequence (P05177 whole entry): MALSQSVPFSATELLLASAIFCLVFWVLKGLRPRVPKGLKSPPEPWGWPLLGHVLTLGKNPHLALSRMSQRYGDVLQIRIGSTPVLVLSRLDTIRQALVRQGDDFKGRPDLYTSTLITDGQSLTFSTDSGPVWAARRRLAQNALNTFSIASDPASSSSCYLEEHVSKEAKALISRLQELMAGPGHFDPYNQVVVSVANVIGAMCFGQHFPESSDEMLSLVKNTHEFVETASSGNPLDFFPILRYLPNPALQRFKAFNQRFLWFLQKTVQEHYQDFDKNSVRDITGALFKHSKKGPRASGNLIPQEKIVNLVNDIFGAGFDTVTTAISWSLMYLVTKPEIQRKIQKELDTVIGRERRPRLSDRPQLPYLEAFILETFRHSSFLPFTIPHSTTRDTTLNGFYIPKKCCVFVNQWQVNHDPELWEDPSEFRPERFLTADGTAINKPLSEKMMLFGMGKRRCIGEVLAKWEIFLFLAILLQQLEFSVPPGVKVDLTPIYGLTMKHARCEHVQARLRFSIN

[4] = AUC in Sprague-Dawley rat at 1 mg/kg, iv measured upto 8 hrs by LC/MS/MS analysis; assay type: ADME, organism-based; design: route intravenous, dose 1 mg/kg, time <=8; settings: in vivo; how it was run: as §2
CYP2D6 = CYP2D6 (Homo sapiens, UniProt P10635); assay: Inhibition of human CYP2D6 using bufuralol as substrate at 10 uM by cocktail inhibition assay; assay type: ADME; settings: probe bufuralol; how it was run: as §1
CYP2D6, sequence (P10635 whole entry): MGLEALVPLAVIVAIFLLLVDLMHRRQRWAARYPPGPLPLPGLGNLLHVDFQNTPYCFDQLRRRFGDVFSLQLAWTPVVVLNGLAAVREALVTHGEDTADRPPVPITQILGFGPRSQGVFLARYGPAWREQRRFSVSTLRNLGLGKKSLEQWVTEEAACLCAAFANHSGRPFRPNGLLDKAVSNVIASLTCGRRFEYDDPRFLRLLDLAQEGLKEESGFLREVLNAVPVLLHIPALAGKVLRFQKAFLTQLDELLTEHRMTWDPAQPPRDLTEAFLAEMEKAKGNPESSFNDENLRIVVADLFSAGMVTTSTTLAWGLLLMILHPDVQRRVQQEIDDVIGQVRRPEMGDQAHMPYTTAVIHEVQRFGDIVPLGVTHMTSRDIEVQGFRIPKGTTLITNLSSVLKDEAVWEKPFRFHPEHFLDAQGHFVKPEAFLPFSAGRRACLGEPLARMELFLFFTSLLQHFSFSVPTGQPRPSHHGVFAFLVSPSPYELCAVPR

CYP3A4 = CYP3A4 (Homo sapiens, UniProt P08684); assay: Inhibition of human CYP3A4 using midazolam as substrate at 10 uM by cocktail inhibition assay; assay type: ADME; settings: probe midazolam; how it was run: as §1
CYP3A4, sequence (P08684 whole entry): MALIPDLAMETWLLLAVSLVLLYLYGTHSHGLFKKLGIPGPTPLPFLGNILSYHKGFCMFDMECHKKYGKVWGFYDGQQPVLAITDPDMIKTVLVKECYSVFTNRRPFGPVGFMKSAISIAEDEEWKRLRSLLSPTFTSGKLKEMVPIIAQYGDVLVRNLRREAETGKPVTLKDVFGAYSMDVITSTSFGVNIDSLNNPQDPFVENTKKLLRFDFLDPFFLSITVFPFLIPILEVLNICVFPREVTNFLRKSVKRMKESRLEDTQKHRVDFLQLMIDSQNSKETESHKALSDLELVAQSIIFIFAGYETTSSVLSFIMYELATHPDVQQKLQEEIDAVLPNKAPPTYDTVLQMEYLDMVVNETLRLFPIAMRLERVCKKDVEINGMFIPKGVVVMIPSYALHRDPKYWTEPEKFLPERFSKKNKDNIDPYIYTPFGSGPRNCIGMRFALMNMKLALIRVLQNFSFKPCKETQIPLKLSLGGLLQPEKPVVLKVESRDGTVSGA

[5] = Metabolic stability in rat liver microsomes assessed as half life; assay type: ADME, Microsome
How it was run: (§3)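 Half-life in human or rat liver microsomes, reported as the mean of three experiments with errors within 30% of the mean.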

[6] = Cmax in Sprague-Dawley rat at 2 mg/kg, po measured upto 8 hrs by LC/MS/MS analysis; assay type: ADME, organism-based; design: route oral, dose 2 mg/kg, time <=8; settings: in vivo; how it was run: as §2
[7] = Half life in Sprague-Dawley rat at 1 mg/kg, iv measured upto 8 hrs by LC/MS/MS analysis; assay type: ADME, organism-based; settings: in vivo; how it was run: as §2
[8] = Volume of distribution in Sprague-Dawley rat at 1 mg/kg, iv measured upto 8 hrs by LC/MS/MS analysis; assay type: ADME, organism-based; settings: in vivo; how it was run: as §2
[9] = Metabolic stability in human liver microsomes assessed as half life; assay type: ADME, Microsome; how it was run: as §3

Ribosomal protein S6 kinase beta-1, sequence (P23443 whole entry): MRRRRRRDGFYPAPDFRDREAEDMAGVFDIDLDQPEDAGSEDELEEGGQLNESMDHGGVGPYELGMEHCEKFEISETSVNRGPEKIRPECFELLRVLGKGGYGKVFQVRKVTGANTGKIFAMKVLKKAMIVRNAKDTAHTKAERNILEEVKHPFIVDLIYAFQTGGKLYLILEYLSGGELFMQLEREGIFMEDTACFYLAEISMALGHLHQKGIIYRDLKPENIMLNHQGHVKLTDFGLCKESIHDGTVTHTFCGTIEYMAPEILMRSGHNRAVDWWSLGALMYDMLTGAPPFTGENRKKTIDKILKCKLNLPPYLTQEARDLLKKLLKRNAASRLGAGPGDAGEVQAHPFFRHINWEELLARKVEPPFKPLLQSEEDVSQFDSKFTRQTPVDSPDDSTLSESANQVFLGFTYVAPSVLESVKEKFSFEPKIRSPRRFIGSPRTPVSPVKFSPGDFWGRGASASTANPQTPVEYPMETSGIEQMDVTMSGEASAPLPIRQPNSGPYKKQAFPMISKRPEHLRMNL

Structure (SMILES) | IC50 [1] | inhibition at 10 µM (CYP2C9) | clearance [2] | bioavailability [3] | inhibition at 10 µM (CYP1A2) | AUC at 8 h [4] | inhibition at 10 µM (CYP2D6) | inhibition at 10 µM (CYP3A4) | half-life [5] | Cmax [6] | half-life [7] | Vd [8] | half-life [9]
O=C(Nc1ccc(-c2cn[nH]c2)cc1F)C1COc2ccccc2O1 (stereo not drawn) | 179 nM | – | – | – | – | – | – | – | – | – | – | – | –
COc1ccc2c(c1)CC(C(=O)Nc1cc(F)c(-c3cn[nH]c3)c(F)c1)CO2 (stereo not drawn) | 56.7 nM | 63% | 28 mL/min/kg | 25% | 42% | 1.6 µM·h | 40% | 38% | 17 min | 670 nM | 28.2 min | 0.7 L/kg | 23 min
O=C(Nc1cc(F)c(-c2cn[nH]c2)c(F)c1)C1COc2ccccc2C1 (stereo not drawn) | – | – | – | 23% | – | 1.5 µM·h | – | – | – | 600 nM | – | 0.8 L/kg | –
